Data on two compounds can be found in ChEMBL document CHEMBL1155482, “Synthesis, anticancer activity and apoptosis inducing ability of anthranilamide-PBD conjugates” (2010).

For orientation: GI50 means the concentration at which growth is held to half of that of the control.

One experiment relates to A549. The experiment in a line: Cytotoxicity against human A549 cells after 48 hrs by SRB assay. The conditions noted are these: A549, 48 h. Type of experiment: functional. In a few lines: (§1)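 Sulforhodamine B assay estimating cell density from cellular protein content, run on human cancer lines of lung, breast, oral, colon, cervix, ovary and prostate origin, with GI50 values derived.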
In general terms: Sulforhodamine B stains cellular protein and so reports cell mass.

The next experiment relates to HOP-62. The experiment in a line: Cytotoxicity against human HOP62 cells after 48 hrs by SRB assay. Type of experiment: functional. To be noted: HOP-62, 48 h. In a few lines:
as §1

The next experiment concerns ZR-75-1. The experiment in a line: Cytotoxicity against human ZR-75-1 cells after 48 hrs by SRB assay. Type of experiment: functional. The conditions noted are these: ZR-75-1, 48 h. A digest of the protocol:
as §1

The next experiment deals with MCF7. The experiment in a line: Cytotoxicity against human MCF7 cells after 48 hrs by SRB assay. To be noted: MCF7, 48 h. Format: functional. In a few lines: as §1
Experiment [1] can be described thus: Cytotoxicity against human DWD cells after 48 hrs by SRB assay. Format: functional. In a few lines:
as §1

For a further experiment, the system named is KB. Nature of the experiment: Cytotoxicity against human KB cells after 48 hrs by SRB assay. Type of experiment: functional. A digest of the protocol:
as §1

Experiment [2] is described as follows: Cytotoxicity against human Gurav cells after 48 hrs by SRB assay. Format: functional. In a few lines:
as §1

Another experiment has as its system PC-3. The experiment in a line: Cytotoxicity against human PC3 cells after 48 hrs by SRB assay. Type of experiment: functional. The conditions noted are these: PC-3, 48 h. A digest of the protocol: as §1
Another experiment concerns A2780. Nature of the experiment: Cytotoxicity against human A2780 cells after 48 hrs by SRB assay. Type of experiment: functional. To be noted: A2780, 48 h. A digest of the protocol:
as §1

In the next experiment the test system is COLO 205. Nature of the experiment: Cytotoxicity against human COLO205 cells after 48 hrs by SRB assay. Format: functional. To be noted: COLO 205, 48 h. In a few lines: as §1
A further experiment has as its system SiHa. Nature of the experiment: Cytotoxicity against human SiHa cells after 48 hrs by SRB assay. Format: functional. In a few lines: as §1
In experiment [3] the test system is A-375. The experiment in a line: Cell cycle arrest in human A375 cells assessed as accumulation at S phase at 1 uM by FACS analysis. Type of experiment: functional. In a few lines:
(§2)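 A375 cells were exposed to compound for 24 h, and cell cycle distribution was measured by FACS. The sub-G1 peak (labelled G0) was scored as the apoptotic cell percentage and compared with untreated control cells.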
(A flow cytometer gives signals particle by particle.)

Experiment [4] deals with A-375. Nature of the experiment: Cell cycle arrest in human A375 cells assessed as accumulation at G0/G1 phase at 1 uM by FACS analysis. Format: functional. A digest of the protocol:
as §2

Experiment [5] has as its system A-375. The experiment in a line: Cell cycle arrest in human A375 cells assessed as accumulation at G2/M phase at 1 uM by FACS analysis. Type of experiment: functional. In a few lines: as §2
For experiment [6], the system named is A-375. The experiment in a line: Induction of apoptosis in human A375 cells assessed as p53 protein expression at 1 uM after 24 hrs by Western blotting. Type of experiment: functional, cell-based. In a few lines: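 A375 cells were treated for 24 h, and lysates were probed for p53 by western blot with a p53-specific antibody. Untreated cells served as control and β-actin as loading control.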
In general terms: A western blot detects proteins with antibodies after separation by electrophoresis.

The subject of experiment [7] is A-375. Nature of the experiment: Induction of apoptosis in human A375 cells assessed as caspase 3 activation at 1 uM after 24 hrs by fluorimetry. Type of experiment: functional, cell-based. A digest of the protocol: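 Caspase-3 activity in treated A375 cells was measured by fluorimetry relative to untreated cells.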
In experiment [8] the target is T1, Type II restriction enzyme BamHI (Bacillus amyloliquefaciens) (UniProt P23940).
T1 sequence (whole entry): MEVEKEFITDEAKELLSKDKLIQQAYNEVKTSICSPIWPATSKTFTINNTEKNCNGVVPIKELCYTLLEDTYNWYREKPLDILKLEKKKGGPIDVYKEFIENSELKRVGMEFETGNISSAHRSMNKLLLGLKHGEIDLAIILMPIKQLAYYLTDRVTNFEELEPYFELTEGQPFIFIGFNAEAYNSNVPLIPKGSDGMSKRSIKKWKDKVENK
The experiment in a line: Inhibition of Bacillus amyloliquifaction Bam H1-mediated restriction digestion of pBR322 at 4 uM by RED 100 assay. A digest of the protocol: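 Restriction enzyme digestion (RED 100) of vector DNA by BamHI after exposure to compound at 2, 4, 8, 16 and 32 micromolar, with controls of vector cut without compound and uncut vector DNA.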

Experiment [9] has as its system A-375. The experiment in a line: Induction of apoptosis in human A375 cells assessed as cells in dub G1 phase at 1 uM after 24 hrs by FACS analysis. Format: functional. A digest of the protocol: as §2
Experiment [10] deals with A-375. The experiment in a line: Antitumor activity against human A375 cells assessed as cell viability at 1 uM after 24 hrs by MTT assay. Format: functional, cell-based.

Activity calls are given as the source filed them. The calls are words filed in the database; no cut-off is given here.

For the compound `COc1cc2c(cc1OCCCCCN1CCN(C(=O)c3ccccc3NCc3ccc4ccccc4c3)CC1)N=C[C@@H]1CCCN1C2=O`, the GI50 in the experiment on A549 was found to be 170 nM; in the experiment on HOP-62 it was 1800 nM; in the experiment on ZR-75-1, 150 nM; in the experiment on MCF7 it was 130 nM; in [1] it was 130 nM; in the experiment with KB, 130 nM. In addition, the GI50 in experiment [2] is 140 nM; with PC-3, 140 nM; with A2780, 140 nM; with COLO 205 it was 150 nM; in the experiment with SiHa it was 150 nM. Moreover, the Activity in the experiment on A-375 [3] stood at 7.09%; in the experiment with A-375 [4] it was 91.94%; in the experiment on A-375 [5], 1.97%; with A-375 [9], 7.333%. Further, the outcome in the experiment on A-375 [6], with A-375 [7] and in the experiment on A-375 [10] was Active. Also, the inhibition result in [8] was “Active”.

Regarding `COc1cc2c(cc1OCCCN1CCN(C(=O)c3ccccc3NCc3ccc4ccccc4c3)CC1)N=C[C@@H]1CCCN1C2=O`, the GI50 in the experiment with A549 came to 170 nM; with HOP-62, 1700 nM; in the experiment on ZR-75-1, 150 nM; in the experiment on MCF7, 140 nM; in experiment [1], 140 nM; in the experiment on KB it was 150 nM. In addition, the GI50 was 170 nM in [2]; 140 nM with PC-3; 170 nM in the experiment on A2780; 180 nM with COLO 205; 160 nM in the experiment on SiHa. Also, the Activity came to 6.32% in the experiment on A-375 [3], 83.66% with A-375 [4], 6.32% in the experiment with A-375 [5] and 5.486% with A-375 [9]. The result in the experiment with A-375 [7] and with A-375 [10] was Active.
